# TRPML3 agonist = human TRPML3 channel agonists, primary screen, cell-based, HEK293 TRPML3-YFP, Fluo-8 calcium fluorescence, 3 µM. activation, % at 3 µM. 0.29% of 220,000 active. 100% = the carbachol control signal. AID 1448, 2008;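 active means activation above its plate's cutoff, the mean activation of the plate's test wells plus 3 SD, cut at about 12% in these data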;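 further: 0% = DMSO only wells and 100% = carbachol wells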
#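 Material: HEK293 cells stably carrying human TRPML3-YFP; compound dosing: single dose, 3 µM final nominal compound, 0.3% DMSO final; incubation: 1-h 37 °C dye load, 5-s basal, 120-s post-compound reads; technique: Fluo-8 intracellular calcium fluorescence, excitation 470-495 nm, emission 515-575 nm; read-out basis: percent activation from peak-to-basal fluorescence ratio, scaled between DMSO and carbachol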
# OXTR ag = human OXTR agonists, primary screen, fluorescence, CHO-OTR cells, Fluo-8 calcium. Fluo-8 calcium fluorescence; normalized: DMSO 0%, oxytocin 100%. activation, % at 3 µM. 0.32% of 320,000 active;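 active means activation above the mean of all tested compounds plus 3 SD, cutoff set per screening run, cut at about 20% in these data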;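 further: peak over basal fluorescence ratio from a 100 s FLIPR kinetic read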
# Target sequence (P30559 whole entry, looked up): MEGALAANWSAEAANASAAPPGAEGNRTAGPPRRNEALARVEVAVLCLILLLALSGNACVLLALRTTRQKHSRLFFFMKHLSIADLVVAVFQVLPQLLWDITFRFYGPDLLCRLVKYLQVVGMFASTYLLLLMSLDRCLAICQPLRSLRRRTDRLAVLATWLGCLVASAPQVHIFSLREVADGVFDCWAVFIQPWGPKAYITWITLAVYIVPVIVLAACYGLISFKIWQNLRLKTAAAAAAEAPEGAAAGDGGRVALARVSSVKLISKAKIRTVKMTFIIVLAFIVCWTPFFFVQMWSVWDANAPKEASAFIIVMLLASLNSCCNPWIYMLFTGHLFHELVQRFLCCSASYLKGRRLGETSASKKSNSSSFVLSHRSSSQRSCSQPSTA
# V1R ag counter = agonists of human V1a receptor, primary screen, counter-screen for OXTR agonist project, fluorescence, CHO-V1R cells | Fluo-8 calcium fluorescence, agonist mode; 0% DMSO, 100% 3 nM vasopressin | activation, % at 3 µM | 0.25% of 320,000 active;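 active means activation above the mean activation of all tested compounds plus 3 SD, per screening run, cut at about 20% in these data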;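 further: signal is peak over basal fluorescence ratio across a 100 second FLIPR read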
# zfTRPN1 agonist = zebrafish TRPN1 channel agonists, primary screen, cell-based, HEK293, calcium fluorescence | HEK293 zebrafish TRPN1-YFP, Fluo-8 calcium fluorescence; 100% = response to 87 µM carbachol | activation, % at 3 µM | transient receptor potential cation channel N1 (TRPN1/NompC), Danio rerio | 0.18% of 220,000 active;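 active means activation above its plate's cutoff, the mean activation of test wells on that plate plus 3 SD, cut at about 19% in these data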;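 further: 0% = DMSO alone and 100% = 87 µM carbachol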
#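 Material: zebrafish TRPN1-YFP in HEK293 cells; Doses: single test compound dose, 3 µM nominal, 0.3% DMSO; Timing: dye loading 1 h at 37 °C, then 30 min room temperature; Technique: intracellular calcium fluorescence with Fluo-8; Benchmarks: high carbachol 87 µM, low DMSO alone.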
# OXTR potentiate = human OXTR potentiators, primary screen, fluorescence, CHO-OTR cells, Fluo-8 calcium. activation, % at 3 µM. 0.061% of 320,000 active. Fluo-8 calcium fluorescence, potentiator mode; 0% = oxytocin EC15, 100% = EC100. AID 2445, 2010. Oxytocin receptor (Homo sapiens), P30559;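 active means activation above that plate's cutoff, the mean activation of tested compounds plus 3 SD, cut at about 6.6% in these data, passing the limit was not always enough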;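 further: 100% uses oxytocin at 75 nM as the full agonist control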
#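 Assay system: CHO cell line stably expressing human OTR. Reagent: EC15 oxytocin agonist. Dosing: single dose, 3.0 µM nominal final compound concentration. Timing: compound 6 min at room temperature before oxytocin, 100 s read. Signal: kinetic Fluo-8 calcium fluorescence. Controls: oxytocin EC15 low and EC100 high.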
# TRPN1 counter = zebrafish TRPN1 channel agonists, counter-screen for TRPML3 agonist project, cell-based, HEK293 TRPN1-YFP, Fluo-8 calcium; shares compounds with TRPML3 agonist; Fluo-8 calcium fluorescence; scaled: carbachol wells 100%, DMSO wells 0%; activation, % at 3 µM; 10% of 310 active; AID 1525, 2009;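 active means mean activation over replicates above a set limit taken from the earlier TRPN1 channel primary screen, cut at about 19% in these data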;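 further: 100% = carbachol and 0% = 0.3% DMSO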
# TRPML3 confirm = human TRPML3 channel agonists, confirmation, cell-based, HEK293 TRPML3-YFP, Fluo-8 calcium, triplicate. activation, % at 3 µM. shares compounds with TRPML3 agonist. Fluo-8 calcium fluorescence; 100% set by carbachol, 0% by DMSO. 80% of 310 active;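 active means activation above a set limit derived from the earlier primary screen, cut at about 12% in these data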
# * = called active by the depositor; x = no result shown. Compounds with a hit are over-represented: about 0.55% of the library has one in this group of screens.
SMILES,TRPML3 agonist,OXTR ag,V1R ag counter,zfTRPN1 agonist,OXTR potentiate,TRPN1 counter,TRPML3 confirm
Cc1ccc(S(=O)(=O)c2c(C)cc(C)nc2Oc2cccc(C(F)(F)F)c2)cc1,14.1*,-0.9,0.1,-0.2,-5.2,-0.1,41.7*
COc1c(S(=O)(=O)N2CCCC2)ccc(Cl)c1Cl,11.5*,-1.2,-0.3,0.4,-7.4,-0.5,7.5
COC(=O)c1ccc(/C=C(\C#N)c2nc3ccccc3s2)cc1,14.3*,30.3*,23.7*,14.1,-9.1,0.5,0.7
CC1=CC(=O)C(C(C)C)=C/C1=N/OS(=O)(=O)c1ccccc1,19.4*,5.4,11.5,16.4,-18.1,14.2,22.7*
Cc1onc(-c2ccccc2)c1C(=O)NC(=S)NNC(=O)c1ccncc1,-0.4,-1.9,1.1,-0.4,-5.0,x,x
CCN(CC)C(=O)c1ccc(/C=C/c2c[nH]c3ccccc23)[n+](C)c1,0.9,6.6,5.0,2.9,-3.0,x,x
CCN(C1CCCCC1)S(=O)(=O)c1ccc(OC)c(C)c1,25.7*,-2.1,-1.8,-0.8,-17.4,-2.5,86.7*
Cc1cc(C)n(CCCNC(=O)c2ccc(C)o2)n1,x,0.2,0.8,x,-8.4,x,x
COc1ccc(Cc2nnc(NC(=O)Nc3ccc(C)cc3)s2)cc1OC,x,-1.2,0.5,x,-7.1,x,x
O=C(O/N=C1\CCCCC1c1ccc([N+](=O)[O-])cc1[N+](=O)[O-])c1c(F)cccc1F (configuration not stated),56.7*,-1.6,-0.3,-1.8,-1.2,-1.7,6.4
CC(C)(C)CNC(=O)c1cccc2c1C(=O)c1ccc(N3CCCC3)cc1S2(=O)=O,x,8.3,11.0,x,-8.5,x,x
Cc1cnc(NC(=O)c2cccs2)s1,x,-0.3,1.2,x,-8.6,x,x
CS(=O)(=O)N(CC(=O)N/N=C/c1cccs1)c1cccc(Cl)c1Cl,0.1,7.6,8.0,1.2,-19.1,x,x
N#C/C(=C\c1ccncc1)c1nc2ccccc2[nH]1,0.6,x,x,-0.1,x,x,x
COc1cn(-c2ccccc2)nc1C(=O)NCc1ccccc1,x,-1.4,0.0,x,3.1,x,x
CC(C)n1cc(C(=O)c2ccccc2O)cc(C#N)c1=O,2.0,2.1,2.0,-0.3,-0.4,x,x
O=C(O)/C=C/c1ccc([N+](=O)[O-])o1,1.9,1.9,4.2,4.2,-3.8,x,x
FC(F)Sc1ccc(NC(=S)NC2CCCC2)cc1,12.5*,16.3,7.4,17.2,-12.8,20.1*,6.9
Cc1cc(C)c(S(=O)(=O)c2c(C)cccc2C)c(OCC(C)C)n1,12.1*,-1.3,-0.5,0.4,-7.4,0.1,43.0*
C#CCOc1nc(C)cc(C)c1S(=O)(=O)c1ccccc1C,40.6*,-1.3,-1.2,-3.2,5.9,-2.9,61.3*
COc1ccc(/C(C#N)=C/c2ccccn2)cc1,2.0,-1.8,-0.6,-0.1,-11.2,x,x
CCN1C(=O)c2cccc3c(Cl)ccc(c23)C1=O,-0.8,-1.8,-0.5,-0.1,-16.4,x,x
COc1ccc(S(=O)(=O)N(CC(=O)N2CCOCC2)c2cc(Cl)ccc2OC)cc1OC,45.2*,0.0,1.5,2.6,-7.6,2.2,42.1*
CCc1ccc(OCC(=O)Nc2ccncc2)c(Br)c1,x,11.6,6.5,x,-22.3,x,x
Cc1cccc(C(=O)NNC(=O)c2ccc(Br)cc2)c1,0.8,-0.6,-0.7,0.4,-9.1,x,x
SMILES,TRPML3 agonist,OXTR ag,V1R ag counter,zfTRPN1 agonist,OXTR potentiate,TRPN1 counter,TRPML3 confirm
O=C(Cc1ccccc1)Nc1ccccc1N1CCOCC1,1.0,-0.9,-0.8,-1.5,-9.3,x,x
O=S(=O)(NC1CCCCC1N1CCC(O)CC1)c1ccccc1 (configuration not stated),x,0.9,1.4,x,-11.6,x,x
CCN(C1CCCCC1)S(=O)(=O)c1cc(C)ccc1OC,22.4*,-2.1,-1.4,-1.3,-10.8,-1.6,34.8*
COC(=O)c1c(NC(=O)c2ccccc2F)sc(C(=O)N2CCOCC2)c1C,x,0.9,1.8,x,4.8,x,x
Cc1ccc(S(=O)(=O)N2CCc3ccccc3C2CN2C(=O)c3ccccc3C2=O)cc1 (configuration not stated),22.5*,-1.2,-0.8,0.7,-16.3,-1.1,13.3*
COc1ccc(S(=O)(=O)Nc2ccc(C)cc2)cc1N(C)S(=O)(=O)c1ccc(Cl)cc1,61.0*,-1.4,-0.1,1.2,-4.2,-1.4,32.3*
COC(=O)c1ccc(Cl)cc1N(Cc1c(F)cccc1Cl)S(C)(=O)=O,70.4*,-3.7,-0.6,4.0,-3.1,11.1,84.0*
N#Cc1ccc(NC(=O)Nc2ccc(Oc3ccc(NC(=O)Nc4ccc(C#N)cc4)cc3)cc2)cc1,0.9,3.3,10.1,2.9,-12.4,x,x
CN(C)CCOc1ccc(C(C)(C)c2ccccc2)cc1,1.2,2.4,0.2,3.1,-0.1,x,x
Cc1onc(-c2ccccc2)c1C(=O)NCc1ccc2c(c1)OCO2,0.3,-0.8,-0.3,0.9,4.2,x,x
CCCCC(CC)C(=O)Nc1ncc([N+](=O)[O-])s1 (configuration not stated),12.6*,7.6,10.1,14.0,-13.1,15.8,5.6
COc1cc(/C=C/C(=O)O[C@H]2[C@H](O[C@@H]3O[C@@H](C)[C@H](O)[C@@H](O)[C@H]3O)[C@@H](O)[C@H](OCCc3ccc(O)c(OC)c3)O[C@@H]2CO)ccc1O,x,0.3,0.4,x,-6.0,x,x
N#C/C(=N/Nc1ccccc1[N+](=O)[O-])C(N)=S,11.9*,19.5,14.7,13.4,-19.1,19.8*,7.7
CN(C)c1ccc(/C=C(/C(=O)c2ccc(Cl)cc2Cl)n2cncn2)cc1,11.6*,21.5*,28.8*,15.1,-14.3,21.9*,11.9*
Cc1ccc(S(=O)(=O)NC2CCCCC2)c2nsnc12,11.5*,-2.4,0.3,-0.7,-7.1,0.5,12.1*
O=C(Cc1ccc(Cl)c(Cl)c1)Nc1ccccc1N1CCOCC1,51.4*,-0.4,0.0,-0.4,-3.5,1.0,66.8*
